Source: PubChem BioAssay
Apaf-1 act: human Apaf-1 activation | O14727 | Apaf-1 apoptosome caspase-3 activation, DEVD-Rh110 fluorescence; stronger effect = lower value | activity change, negative = activation, % at 20 µM | 0.31% of 330,000 active | AID 489031;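 active = activity change at or below -40% at 20 µM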
Target sequence (O14727 whole entry, looked up): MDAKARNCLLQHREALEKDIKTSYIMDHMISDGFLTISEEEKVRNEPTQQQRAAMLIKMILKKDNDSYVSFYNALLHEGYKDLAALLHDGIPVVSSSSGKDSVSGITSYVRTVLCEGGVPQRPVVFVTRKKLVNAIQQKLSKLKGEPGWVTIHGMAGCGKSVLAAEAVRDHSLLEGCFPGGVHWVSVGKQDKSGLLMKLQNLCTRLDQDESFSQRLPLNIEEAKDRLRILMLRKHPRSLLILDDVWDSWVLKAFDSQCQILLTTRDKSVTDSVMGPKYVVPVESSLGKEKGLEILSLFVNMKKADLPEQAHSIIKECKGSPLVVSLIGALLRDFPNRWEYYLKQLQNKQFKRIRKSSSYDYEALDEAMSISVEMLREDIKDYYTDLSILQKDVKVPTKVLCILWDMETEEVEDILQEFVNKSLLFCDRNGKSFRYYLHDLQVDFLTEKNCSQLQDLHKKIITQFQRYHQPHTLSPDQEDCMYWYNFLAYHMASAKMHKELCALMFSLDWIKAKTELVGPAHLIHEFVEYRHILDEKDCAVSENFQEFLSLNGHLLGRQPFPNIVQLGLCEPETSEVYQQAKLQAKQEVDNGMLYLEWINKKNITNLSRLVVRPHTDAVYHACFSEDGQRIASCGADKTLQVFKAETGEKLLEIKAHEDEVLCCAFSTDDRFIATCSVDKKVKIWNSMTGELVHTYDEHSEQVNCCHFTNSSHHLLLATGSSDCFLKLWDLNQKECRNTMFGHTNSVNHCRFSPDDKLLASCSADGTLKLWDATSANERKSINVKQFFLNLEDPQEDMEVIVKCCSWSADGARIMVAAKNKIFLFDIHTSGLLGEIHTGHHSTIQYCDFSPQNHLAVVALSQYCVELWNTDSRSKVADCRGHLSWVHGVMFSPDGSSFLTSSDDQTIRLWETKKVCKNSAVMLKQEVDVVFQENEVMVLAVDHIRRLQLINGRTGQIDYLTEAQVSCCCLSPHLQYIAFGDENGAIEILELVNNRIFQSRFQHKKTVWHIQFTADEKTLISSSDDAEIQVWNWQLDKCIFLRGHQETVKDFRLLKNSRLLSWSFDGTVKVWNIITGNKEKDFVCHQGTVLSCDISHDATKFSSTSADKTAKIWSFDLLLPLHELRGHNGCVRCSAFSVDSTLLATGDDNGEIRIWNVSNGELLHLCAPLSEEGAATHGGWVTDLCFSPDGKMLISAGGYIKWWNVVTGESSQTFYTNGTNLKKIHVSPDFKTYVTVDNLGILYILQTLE
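Assay system – biochemical Apaf-1 apoptosome reconstitution · Medium – 20 mM HEPES buffer, pH 7.5, containing CHAPS and BSA · Incubation – 30 min preincubation, 50 min reaction, room temperature · Measured by – Caspase-3-released Rh110 fluorescence, 540 nm emission, 480 nm excitation · Read-out – Caspase-3 cleavage activity downstream of Apaf-1 activation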
Rh110 interf act: interferes with Rh110 fluorescence, flagging false Apaf-1 activators; shares compounds with Apaf-1 act; fluorescence interference (activity change), % at 20 µM, hits read low; 980 tested, under 10 active; Rh110 fluorescence interference, quenched caspase reaction, Ex480/Em540;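 active = mean activity change at or below -40% when tested at 20 µM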
Apaf-1 act conf: Apaf-1 (human) activation, single-dose confirmed; reconstituted apoptosome caspase-3 activity, DEVD-Rh110 fluorescence; stronger effect = lower value; 5% of 980 active; AID 504617; activity change, negative = activation, % at 20 µM; shares compounds with Apaf-1 act;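 active = mean activity change at or below -40%, meaning activation of 40% or more, at 20 µM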
Each line names hits and unclear results; the compound was inactive in the other large screens (follow-up assays come after a bar, where shown). A selection follows.

COc1cccc(-c2sc3ccccc3c2-c2ccc(OCCN3CCCC3)cc2)c1	none
CC1(C(=O)NC2CCCC2)CCC(=O)N1Cc1ccccc1Cl (stereo unspecified)	Apaf-1 act -105.6 | Rh110 interf act inactive | Apaf-1 act conf inactive
Cc1cc(C(=O)N/N=C/c2c(C)[nH]n(-c3ccccc3)c2=O)n[nH]1	none
COCCNC(=O)c1cc2nc(-c3ccccc3)cc(C)n2n1	Apaf-1 act -169 | Rh110 interf act inactive | Apaf-1 act conf inactive
CC1=NN(c2ccc(Cl)cc2)C(=O)C1C(c1cccc(O)c1)c1c(C)[nH]n(-c2ccc(Cl)cc2)c1=O (stereo unspecified)	none
O=C(CSc1nncc2ccccc12)N1CCOCC1	Apaf-1 act -543 | Rh110 interf act inactive | Apaf-1 act conf inactive
COc1ccc(OCc2cc(C(=O)NC3CCOCC3)no2)c2ccccc12	none
CC[C@H](C)Cc1cn([C@@H](CCCCN)C(=O)NCCCCCCCCCCC(=O)N2CCNCC2)nn1	none
CCOC(=O)C(NC(=O)c1ccccc1Cl)(Nc1ccc(C(F)(F)F)cc1)C(F)(F)F (stereo unspecified)	Apaf-1 act -406.2 | Rh110 interf act inactive | Apaf-1 act conf inactive
O=S(=O)(c1ccc(F)cc1)N1CCN(S(=O)(=O)c2ccc3c(c2)OCCO3)CC1	Apaf-1 act -217.4 | Rh110 interf act inactive | Apaf-1 act conf inactive
C/C(CCN1CCc2nc(-c3ccccc3)c(-c3ccccc3)cc2C1)=N\OC[C@@H](C)[C@H](OCc1ccccc1)C(C)C	none
CCCN(C(=O)COC(=O)C12CCC(=O)N1c1ccccc1S2)c1c(N)n(Cc2ccccc2)c(=O)[nH]c1=O (stereo unspecified)	Apaf-1 act -50 | Rh110 interf act inactive | Apaf-1 act conf inactive
COc1cc(C2C(C#N)=C(C)NC3=C2C(=O)c2ccccc23)cc(OC)c1OC (stereo unspecified)	none
C#CCOCCOCCOCCNc1nc(N2CCN(C(=O)[C@H](CCCCN)n3cc([C@@H](N)CO)nn3)CC2)nc(N2CCN(C(=O)[C@H](Cc3cc4ccccc4[nH]3)n3cc([C@@H](N)Cc4ccc(O)cc4)nn3)CC2)n1	none
Cc1nn(Cc2ccc(F)cc2)c(Cl)c1/C=N/NC(=O)c1cccnc1	Apaf-1 act -49 | Rh110 interf act inactive | Apaf-1 act conf inactive
C#CCOCCOCCOCCNc1nc(N2CCN(C(=O)C([C@@H](C)O)n3cc([C@@H](N)CCCCN)nn3)CC2)nc(N2CCN(C(=O)[C@H](CCCN=C(N)N)n3cc(C(N)[C@@H](C)CC)nn3)CC2)n1 (stereo partly specified)	none
O=c1cc(-c2cc3ccccc3o2)c2cc(O)ccc2o1	Apaf-1 act -234.4 | Rh110 interf act inactive | Apaf-1 act conf inactive
Cc1cccc(OCc2n(CC(=O)OC3CC(C)CCC3C(C)C)c3ccccc3[n+]2C)c1 (stereo unspecified)	none
Cc1ccc(/C=N/NC(=O)c2ccncc2)cc1	Apaf-1 act -499 | Rh110 interf act inactive | Apaf-1 act conf inactive
COC(=O)c1ccc2c(=O)n(CCCCCC(=O)N3CCN(c4ccccc4)CC3)c(=O)[nH]c2c1	none
O=C(O)c1ccc2c(c1)-c1nc3ccccc3n1C2=O	Apaf-1 act -113.1 | Rh110 interf act inactive | Apaf-1 act conf inactive
CCC(=O)OCCNc1cc(Sc2nc3ccccc3s2)c2nonc2c1[N+](=O)[O-]	none
COc1ccc(CNC(=O)CNS(=O)(=O)c2ccc(Cl)cc2)cc1	Apaf-1 act -177 | Rh110 interf act inactive | Apaf-1 act conf inactive
CCNc1ccccc1CP(=O)(c1ccccc1)c1ccccc1O (stereo unspecified)	none
COc1ccc(C(=O)N(C)C(C)c2ccon2)cc1OC1CCN(C(C)C)CC1 (stereo unspecified)	Apaf-1 act -315 | Rh110 interf act inactive | Apaf-1 act conf inactive
N#Cc1c(N)n(CCOC(=O)c2cccc(Br)c2)c2nc3ccccc3nc12	none
FC(F)(F)c1cc(CCN2CCNC[C@H]2Cc2cccc3ccccc23)cc(C(F)(F)F)c1	none
Cc1cc(C)n2nc(C(=O)N3CCCC(CNS(=O)(=O)c4cccs4)C3)cc2n1 (stereo unspecified)	Apaf-1 act -393.9 | Rh110 interf act inactive | Apaf-1 act conf inactive
O=C1C(Cl)=C(N2CCC(C(=O)O)CC2)C(=O)c2ccccc21	none
Oc1cccc(/C=N/Nc2cc(N3CCCC3)nc(N3CCCC3)n2)c1	none
CNC[C@H]1Oc2ccc(NC(=O)Nc3ccc(OC)cc3)cc2C(=O)N([C@@H](C)CO)C[C@H]1C	none
COCCNC(=O)c1c(N)n(CCC2=CCCCC2)c2nc3ccccc3nc12	none
c1ccc2c(c1)CC/C2=N/Nc1nc2ccccc2[nH]1	none
COc1ccc(Br)cc1C1CC(=O)N2CN(Cc3ccccc3)CSC2=C1C#N (stereo unspecified)	none
Cn1c(SCC(=O)Nc2ccc3nc(SCC(=O)N4CCCC4)sc3c2)nnc1-c1ccccc1	none
Nc1ccc(C(=O)O)c(O)c1	none
COc1ccc2c(c1)Cc1sc(NC(=O)c3ccco3)nc1-2	none
Cc1oc2c(c1C(=O)c1ccccc1)C(=O)C(=O)c1ccccc1-2	none
c1ccc2c(C[C@@H]3CNCCN3CCC34CC5CC(CC(C5)C3)C4)cccc2c1	none
CCOC(=O)c1ccc(NC2=CC(=O)C(=O)c3ccccc32)cc1	none
CN(Cc1cnc2nc(N)nc(N)c2n1)c1ccc(C(=O)N[C@@H](CCC(=O)O)C(=O)O)cc1	none
C#CCOCCOCCOCCNc1nc(N2CCN(C(=O)CCCCCCCCCCNC(=O)[C@H]([C@@H](C)CC)n3cc(CCCCCN)nn3)CC2)nc(N2CCN(C(=O)CCCCCCCCCCNC(=O)[C@H](CCCCN)n3cc(CCCC(=O)O)nn3)CC2)n1	none
N#CCCS(=O)(=O)c1ccc(N)cc1	Apaf-1 act -61 | Rh110 interf act inactive | Apaf-1 act conf inactive
CCCCCCSc1cccc(-c2nc3cc(C)ccn3c2NCc2ccccc2)c1	none
CC(=O)CCc1ccc(OCC(O)CNC2CCCc3ccccc32)cc1 (stereo unspecified)	none
CN(C)CCCN(C(=O)c1ccc(C(=O)c2ccccc2)cc1)c1nc2cc3c(cc2s1)OCO3	none
COCCNC(=O)CN1C(=O)NC2(CCOc3ccccc32)C1=O (stereo unspecified)	none
CCCCNc1c(-c2ccc(OC)c(Sc3ccc(OC)cc3)c2)nc2cnccn12	none
CS(=O)(=O)Nc1ccc(C(=O)Nc2ccc3c(c2)OCO3)cc1	Apaf-1 act -58.1 | Rh110 interf act inactive | Apaf-1 act conf inactive
O=C(NCC1CCCO1)c1ccc(Br)s1 (stereo unspecified)	Apaf-1 act -522.3 | Rh110 interf act inactive | Apaf-1 act conf inactive
CC1CCCN(C2=C(NS(=O)(=O)c3ccc(Br)cc3)C(=O)c3ccccc3C2=O)C1 (stereo unspecified)	none
CC(=O)N1CCC(=O)Nc2ccc([N+](=O)[O-])cc21	Apaf-1 act -64 | Rh110 interf act inactive | Apaf-1 act conf inactive
Cc1[nH]n(-c2ccccc2)c(=O)c1/C=N/NC(=O)c1cccc(F)c1	none
CCOC(=O)c1c(NC(=O)c2ccco2)n(C2CCCCC2)c2nc3ccccc3nc12	none
Cc1cc(Nc2cccc(Cl)c2)nc(NCc2ccccc2)n1	none
CN(C1=C(NC(=O)c2ccccc2)C(=O)c2ccccc2C1=O)C1CCS(=O)(=O)C1 (stereo unspecified)	none
